Results taken from ChEMBL document CHEMBL1149168, “Discovery and evaluation of potent P1 aryl heterocycle-based thrombin inhibitors” (J Med Chem, 2004).

Legend:
[1] = Ability to double the activated partial thromboplastin time (2x APTT) in human plasma; type: functional
Prothrombin = Prothrombin (Homo sapiens, UniProt P00734); assay: Inhibitory potency against human thrombin
Canis familiaris = species: Canis familiaris; assay: Half life of compound in dog was determined; type: ADME, organism-based, Canis lupus familiaris; conditions: in vivo
[2] = Half-life of compound in dog following p.o. administration of 0.95 mg/kg; type: ADME, organism-based, Canis lupus familiaris; parameters: dose 0.95 mg/kg, route oral; conditions: in vivo, po
Method in brief: (§1)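 Male beagle dogs (10–12 kg), fasted overnight, were given the inhibitor orally at the stated mg/kg as a solution or suspension in 0.5% methocel. Plasma was stored at –20 °C until HPLC analysis.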

[3] = Maximum plasma concentration of compound in dog following p.o. administration of 0.95 mg/kg; type: ADME, organism-based, Canis lupus familiaris; parameters: dose 0.95 mg/kg, route oral; conditions: po; method in brief: as §1
Coagulation factor X = Coagulation factor X (Homo sapiens, UniProt P00742); assay: Inhibitory potency of compound against human Coagulation factor Xa
Coagulation factor X, sequence (P00742 41-179 limits assumed): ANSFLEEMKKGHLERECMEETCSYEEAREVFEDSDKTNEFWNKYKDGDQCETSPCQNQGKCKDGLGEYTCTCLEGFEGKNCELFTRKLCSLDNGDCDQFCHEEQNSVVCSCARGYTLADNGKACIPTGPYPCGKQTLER
Coagulation factor X, sequence (P00742 235-488 limits assumed): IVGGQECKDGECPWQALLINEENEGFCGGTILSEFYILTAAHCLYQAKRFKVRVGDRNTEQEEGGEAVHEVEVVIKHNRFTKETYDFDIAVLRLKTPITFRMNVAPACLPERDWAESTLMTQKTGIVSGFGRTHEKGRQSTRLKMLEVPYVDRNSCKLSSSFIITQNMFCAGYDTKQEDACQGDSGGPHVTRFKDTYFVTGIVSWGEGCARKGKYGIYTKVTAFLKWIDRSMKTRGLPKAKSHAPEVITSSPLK

[4] = Half-life of compound in dog following p.o. administration of 0.5 mg/kg; type: ADME, organism-based, Canis lupus familiaris; parameters: dose 0.5 mg/kg, route oral; conditions: in vivo, po; method in brief: as §1
[5] = Maximum plasma concentration of compound in dog following p.o. administration of 0.5 mg/kg; type: ADME, organism-based, Canis lupus familiaris; parameters: dose 0.5 mg/kg, route oral; conditions: po; method in brief: as §1
[6] = Half life of compound in dog following oral administration; type: ADME, organism-based, Canis lupus familiaris; conditions: in vivo; method in brief: as §1
[7] = Oral bioavailability in dog; type: ADME, organism-based, Canis lupus familiaris; conditions: in vivo
[8] = Oral bioavailability of compound in rhesus macaques; type: ADME, organism-based, Macaca mulatta; conditions: rhesus monkey, in vivo
[9] = Oral bioavailability of compound in rat; type: ADME, organism-based; conditions: in vivo
[10] = Maximum plasma concentration of compound in dog following p.o. administration of 0.9 mg/kg; type: ADME, organism-based, Canis lupus familiaris; parameters: dose 0.9 mg/kg, route oral; conditions: po; method in brief: as §1
[11] = Half-life of compound in dog following p.o. administration of 0.9 mg/kg; type: ADME, organism-based, Canis lupus familiaris; parameters: dose 0.9 mg/kg, route oral; conditions: in vivo, po; method in brief: as §1
[12] = Half-life of compound in dog following p.o. administration of 1 mg/kg; type: ADME, organism-based, Canis lupus familiaris; parameters: dose 1 mg/kg, route oral; conditions: in vivo, po; method in brief: as §1
[13] = Maximum plasma concentration of compound in dog following p.o. administration of 1 mg/kg; type: ADME, organism-based, Canis lupus familiaris; parameters: dose 1 mg/kg, route oral; conditions: po; method in brief: as §1

Row | Ki (Prothrombin) | Structure (SMILES) | 2x APTT [1] | further results
1 | 0.096 nM | O=C(Cn1c(Cl)cnc(NCC(F)(F)c2ccccn2)c1=O)NCc1ccccc1-n1cnnn1 | 0.22 µM | 
2 |  | O=C(Cn1c(Cl)cnc(NCC(F)(F)c2ccccn2)c1=O)NCc1ncccc1F [DPOC-4088] |  | T1/2 (Canis familiaris): 4.5 h
3 | 4.2 nM | O=C(Cn1c(Cl)cnc(NCC(F)(F)c2ccccn2)c1=O)NCc1ccccc1-c1c[nH]cn1 | 1.83 µM | 
4 | 1.4 nM | Cc1ccc(NS(=O)(=O)Cc2ccccc2)c(=O)n1CC(=O)NCc1ccccc1-n1cnnn1 | 0.37 µM | 
5 | 0.033 nM | O=C(Cn1ccnc(NCC(F)(F)c2ccccn2)c1=O)NCc1cc(Cl)ccc1-n1cnnn1 | 0.2 µM | half-life [2]: 2 h; Cmax [3]: 1310 nM; Ki (Coagulation factor X): 10 nM
6 | 0.013 nM | O=C(Cn1ccnc(NCC(F)(F)c2cccc[n+]2[O-])c1=O)NCc1cc(Cl)ccc1-n1cnnn1 | 0.12 µM | Ki (Coagulation factor X): 5 nM
7 | 0.44 nM | O=C(Cn1c(Cl)cnc(NCC(F)(F)c2ccccn2)c1=O)NCc1cccc(Cl)c1 | 0.79 µM | 
8 | 0.33 nM | N[C@H](Cc1ccccc1)C(=O)N1CCC[C@H]1CC(=O)NCc1cc(Cl)ccc1-n1cnnn1 | 0.23 µM | 
9 | 0.45 nM | O=C(Cn1c(Cl)cnc(NCC(F)(F)c2ccccn2)c1=O)NCc1ccccc1-n1cncn1 | 0.23 µM | half-life [4]: 3.5 h; Cmax [5]: 1130 nM
10 | 940 nM | O=C(Cn1c(Cl)cnc(NCC(F)(F)c2ccccn2)c1=O)NCc1ccccc1-c1nnn[nH]1 |  | 
11 | 0.05 nM | O=C(Cn1c(Cl)cnc(NCC(F)(F)c2cccc[n+]2[O-])c1=O)NCc1ccccc1-n1cnnn1 | 0.2 µM | 
12 | 12 nM | O=C(Cn1c(Cl)cnc(NCC(F)(F)c2ccccn2)c1=O)NCc1ccccc1 | 2.68 µM | 
13 | 2 nM | N[C@H](Cc1ccccn1)C(=O)N1CCC[C@H]1CC(=O)NCc1ccccc1-n1cncn1 | 0.39 µM | 
14 | 7.3 nM | Cc1ccc(NS(=O)(=O)Cc2ccccc2)c(=O)n1CC(=O)NCc1ccccc1-n1cncn1 | 1.06 µM | 
15 | 0.085 nM | O=C(Cn1ccnc(NCC(F)(F)c2cccc[n+]2[O-])c1=O)NCc1cc(Cl)ccc1-n1cncn1 | 0.26 µM | 
16 | 7.2 nM | O=C(Cn1ccnc(NCC(F)(F)c2cccc[n+]2[O-])c1=O)NCc1ccccc1-n1cncn1 | 0.98 µM | 
17 | 3 nM | N[C@@H](C(=O)N1CCC[C@H]1C(=O)NCc1cc(Cl)ccc1Cl)C(c1ccccc1)c1ccccc1 |  | half-life [6]: 1.67 h; bioavailability [7]: 45%
18 |  | O=C(Cn1c(Cl)cnc(NCC(F)(F)c2cccc[n+]2[O-])c1=O)NCc1cc(Cl)ccc1-n1cnnn1 | 0.13 µM | 
19 |  | Cc1nc(N)ccc1CNC(=O)Cn1c(C)cnc(NCCc2ccccc2)c1=O [L-375378] |  | bioavailability [8]: 60%; bioavailability [9]: 42%; bioavailability [7]: 91%
20 | 2.7 nM | O=C(Cn1ccnc(NCC(F)(F)c2ccccn2)c1=O)NCc1ccccc1-n1cnnn1 | 0.52 µM | 
21 | 16 nM | O=C(Cn1ccnc(NCC(F)(F)c2ccccn2)c1=O)NCc1ccccc1-n1cncn1 | 2.06 µM | 
22 | 0.21 nM | O=C(Cn1c(Cl)cnc(NCC(F)(F)c2cccc[n+]2[O-])c1=O)NCc1ccccc1-n1cncn1 | 0.29 µM | half-life [12]: 1.4 h; Cmax [13]: 860 nM
23 | 1.1 nM | O=C(Cn1ccnc(NCC(F)(F)c2cccc[n+]2[O-])c1=O)NCc1ccccc1-n1cnnn1 | 0.42 µM | Ki (Coagulation factor X): 370 nM

Row | Structure (SMILES) | Ki (Prothrombin) | 2x APTT [1] | further results
24 | O=C(Cn1c(Cl)cnc(NCC(F)(F)c2ccccn2)c1=O)NCc1ncccc1-n1cnnn1 | 0.14 nM | 0.25 µM | 
25 | O=C(Cn1c(Cl)cnc(NCC(F)(F)c2ccccn2)c1=O)NCc1ccccc1-c1ncc[nH]1 | 7.2 nM | 2.88 µM | 
26 | O=C(Cn1c(Cl)cnc(NCC(F)(F)c2ccccn2)c1=O)NCc1cc(Cl)ccc1-n1cncn1 | < 0.01 nM | 0.17 µM | 
27 | Cn1nnc(-c2ccccc2CNC(=O)Cn2c(Cl)cnc(NCC(F)(F)c3ccccn3)c2=O)n1 | 5.8 nM | 1.72 µM | 
28 | O=C(Cn1c(Cl)cnc(NCC(F)(F)c2ccccn2)c1=O)NCc1ncccc1-n1cncn1 | 0.66 nM | 0.33 µM | 
29 | O=C(Cn1c(Cl)cnc(NCC(F)(F)c2ccccn2)c1=O)NCc1ccccc1-n1ccnc1 | 6.3 nM | 1.29 µM | 
30 | O=C(Cn1c(Cl)cnc(NCC(F)(F)c2ccccn2)c1=O)NCc1cc(Cl)ccc1-n1cnnn1 | 0.0015 nM | 0.18 µM | 
31 | Cc1ccc(NS(=O)(=O)Cc2ccccc2)c(=O)n1CC(=O)NCc1cc(Cl)ccc1-n1cncn1 | 0.16 nM | 0.36 µM | 
32 | N[C@H](Cc1ccccn1)C(=O)N1CCC[C@H]1CC(=O)NCc1cc(Cl)ccc1-n1cnnn1 | 0.4 nM | 0.2 µM | 
33 | O=C(Cn1c(Cl)cnc(NCC(F)(F)c2ccccn2)c1=O)NCc1ccccc1-c1cc[nH]n1 | 5.6 nM | 2.08 µM | 
34 | O=C(Cn1c(Cl)cnc(NCC(F)(F)c2ccccn2)c1=O)NCc1ccccc1-n1cccn1 | 6.9 nM | 1.9 µM | 
35 | O=C(Cn1c(Cl)cnc(NCC(F)(F)c2ccccn2)c1=O)NCc1ccccc1-c1csnn1 | 0.84 nM | 0.6 µM | 
36 | O=C(Cn1c(Cl)cnc(NCC(F)(F)c2ccccn2)c1=O)NCc1ccccc1-n1cnnc1 | 3.5 nM | 0.52 µM | 
37 | Cn1nnnc1-c1ccccc1CNC(=O)Cn1c(Cl)cnc(NCC(F)(F)c2ccccn2)c1=O | 1.2 nM | 0.34 µM | 
38 | N[C@H](Cc1ccccc1)C(=O)N1CCC[C@H]1CC(=O)NCc1ccccc1-n1cncn1 | 1.06 nM |  | 
39 | Cc1ccc(-n2cncn2)c(CNC(=O)CN2C=CN=C(NCC(F)(F)c3ccccn3)C2)c1 | 0.24 nM | 0.33 µM | Cmax [10]: 1040 nM; half-life [11]: 1.2 h
40 | O=C(Cn1c(Cl)cnc(NCC(F)(F)c2cccc[n+]2[O-])c1=O)NCc1cc(Cl)ccc1-n1cncn1 | < 0.01 nM | 0.2 µM | 
41 | Cc1ccc(NS(=O)(=O)Cc2ccccc2)c(=O)n1CC(=O)NCc1cc(Cl)ccc1-n1cnnn1 | 0.018 nM | 0.23 µM | Ki (Coagulation factor X): 11 nM
